{"source": "ChEMBL document CHEMBL4602705", "about": "“Discovery of N-Cyano-sulfoximineurea Derivatives as Potent and Orally Bioavailable NLRP3 Inflammasome Inhibitors” (ACS Med Chem Lett, 2020)", "key": {"[1]": {"target": "T1, NACHT, LRR and PYD domains-containing protein 3 (Homo sapiens, UniProt Q96P20)", "T1 sequence (Q96P20 whole entry, the tested form may be a part)": "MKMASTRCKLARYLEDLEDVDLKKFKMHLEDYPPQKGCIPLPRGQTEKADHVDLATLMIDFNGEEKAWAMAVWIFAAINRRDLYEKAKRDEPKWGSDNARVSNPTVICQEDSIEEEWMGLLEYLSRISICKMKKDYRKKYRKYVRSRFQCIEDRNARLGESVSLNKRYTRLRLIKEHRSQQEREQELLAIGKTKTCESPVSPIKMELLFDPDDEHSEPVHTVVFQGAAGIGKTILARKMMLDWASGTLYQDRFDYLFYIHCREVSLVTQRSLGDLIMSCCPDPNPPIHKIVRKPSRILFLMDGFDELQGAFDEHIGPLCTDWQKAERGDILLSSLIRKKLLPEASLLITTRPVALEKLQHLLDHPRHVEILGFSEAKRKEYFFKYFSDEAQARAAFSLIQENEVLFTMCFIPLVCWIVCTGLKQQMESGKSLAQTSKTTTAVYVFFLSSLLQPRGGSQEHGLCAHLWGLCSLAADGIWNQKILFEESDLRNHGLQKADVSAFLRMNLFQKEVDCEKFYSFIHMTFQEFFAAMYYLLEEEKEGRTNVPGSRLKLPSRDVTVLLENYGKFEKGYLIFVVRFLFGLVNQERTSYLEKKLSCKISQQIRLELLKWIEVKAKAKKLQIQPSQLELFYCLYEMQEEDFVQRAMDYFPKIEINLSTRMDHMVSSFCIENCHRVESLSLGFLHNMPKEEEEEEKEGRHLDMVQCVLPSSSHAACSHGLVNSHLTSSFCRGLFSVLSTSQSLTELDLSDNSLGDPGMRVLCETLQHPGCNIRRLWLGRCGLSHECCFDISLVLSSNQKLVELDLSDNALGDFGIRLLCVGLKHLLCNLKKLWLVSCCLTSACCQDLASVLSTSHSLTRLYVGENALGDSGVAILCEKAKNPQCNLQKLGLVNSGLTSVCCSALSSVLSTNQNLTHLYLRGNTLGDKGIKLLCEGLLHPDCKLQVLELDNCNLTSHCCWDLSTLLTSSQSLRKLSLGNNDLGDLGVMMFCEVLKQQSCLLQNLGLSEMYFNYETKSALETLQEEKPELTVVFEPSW", "assay": "Inhibition of NLRP3 inflammasome activation in LPS-primed human THP1 cells assessed as reduction in IL-1beta level preincubated for 1 hr followed by addition of ATP and nigericin further incubated for 1 hrs and measured post ATP addition 1 hr by ELISA method", "format": "cell-based, THP-1"}, "[2]": {"target": "T1, NACHT, LRR and PYD domains-containing protein 3", "assay": "Inhibition of NLRP3 inflammasome activation in LPS-primed human THP1 cells assessed as reduction in IL-1beta level at 1 uM preincubated for 1 hr followed by addition of ATP and nigericin further incubated for 1 hrs and measured post ATP addition 1 hr by ELISA method relative to control", "format": "cell-based", "conditions": "THP-1"}, "[3]": {"assay": "AUC in C57/BL6 mouse at 3 mg/kg, po measured up to 24 hrs by LC-MS/MS analysis", "format": "ADME, organism-based", "design": "dose 3 mg/kg, time < 24 hr, route oral", "conditions": "in vivo", "outline": "(§1)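 Mouse PK, composite design, n = 3 per time point, mean values. Dosed 3 mg/kg po in 1% Tween 80 + 99% (0.5%) methyl cellulose in water; 1 mg/kg iv in 5% NMP + 5% solutol + 90% normal saline for bioavailability reference.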"}, "[4]": {"assay": "Half life in C57/BL6 mouse at 3 mg/kg, po measured up to 24 hrs by LC-MS/MS analysis", "format": "ADME, organism-based", "conditions": "in vivo", "outline": "as §1"}, "[5]": {"assay": "Oral bioavailability in C57/BL6 mouse at 3 mg/kg measured up to 24 hrs by LC-MS/MS analysis", "format": "ADME, organism-based", "conditions": "in vivo", "outline": "as §1"}, "Mus musculus": {"test_system": "Mus musculus", "assay": "Inhibition of LPS-induced serum IL-1beta production in C57/BL6 mouse at 10 mg/kg, po post-challenge with LPS for 2 hrs followed by ATP-challenge and measured after 30 mins by ELISA method relative to control", "format": "functional", "outline": "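Acute LPS+ATP challenge model in female C57BL/6 mice, n = 6/group; single oral dose 10 mg/kg in 1% Tween 80 and 99% methyl cellulose (0.5%); IL-1β compared with vehicle control; error bars SEM.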"}}}
{"smiles": "Cc1ccc(S(=O)(=O)NC(=O)C(=O)c2c3c(cc4c2CCC4)CCC3)cc1", "values": [{"measurement": "IC50", "setting": "[1]", "value": "> 1000", "unit": "nM"}]}
{"smiles": "O=C(Nc1c2c(cc3c1CCC3)CCC2)NC(c1ccccc1)C(F)(F)F", "note": "(stereo unspecified)", "values": [{"measurement": "IC50", "setting": "[1]", "value": "> 1000", "unit": "nM"}, {"measurement": "inhibition", "setting": "[2]", "value": "< 50", "unit": "%"}]}
{"smiles": "N#CN=S(=O)(NC(=O)Nc1c2c(cc3c1CCC3)CCC2)c1ccccn1", "note": "(stereo unspecified)", "values": [{"measurement": "AUC at 24 h", "setting": "[3]", "value": 8200, "unit": "ng·h/mL"}, {"measurement": "half-life", "setting": "[4]", "value": 5.2, "unit": "h"}, {"measurement": "bioavailability", "setting": "[5]", "value": 97, "unit": "%"}, {"measurement": "inhibition in vivo at 10 mg/kg", "setting": "Mus musculus", "value": 57, "unit": "%"}]}
{"smiles": "Cc1ccc(S(=O)(=NC#N)NC(=O)Nc2c3c(cc4c2CCC4)CCC3)cc1", "note": "(stereo unspecified)", "values": [{"measurement": "AUC at 24 h", "setting": "[3]", "value": 4200, "unit": "ng·h/mL"}, {"measurement": "half-life", "setting": "[4]", "value": 2.91, "unit": "h"}, {"measurement": "bioavailability", "setting": "[5]", "value": 56, "unit": "%"}, {"measurement": "inhibition in vivo at 10 mg/kg", "setting": "Mus musculus", "value": 44, "unit": "%"}]}
{"smiles": "Cc1ccc(S(=O)(=O)NC(=O)Cc2c3c(cc4c2CCC4)CCC3)cc1", "values": [{"measurement": "IC50", "setting": "[1]", "value": "> 1000", "unit": "nM"}]}
{"smiles": "O=C(Nc1c2c(cc3c1CCC3)CCC2)NC1(c2ccccc2)COC1", "values": [{"measurement": "IC50", "setting": "[1]", "value": "> 1000", "unit": "nM"}]}
{"smiles": "CN=S(=O)(NC(=O)Nc1c2c(cc3c1CCC3)CCC2)c1ccc(C)cc1", "note": "(stereo unspecified)", "values": [{"measurement": "IC50", "setting": "[1]", "value": "> 1000", "unit": "nM"}]}
{"smiles": "Cc1ccc(S(=O)(=O)NS(=O)(=O)Nc2c3c(cc4c2CCC4)CCC3)cc1", "values": [{"measurement": "IC50", "setting": "[1]", "value": "> 1000", "unit": "nM"}]}
{"smiles": "Cc1ccc(S(=O)(=O)NC(=O)C(O)c2c3c(cc4c2CCC4)CCC3)cc1", "note": "(stereo unspecified)", "values": [{"measurement": "IC50", "setting": "[1]", "value": "> 1000", "unit": "nM"}]}
{"smiles": "N#CC(NC(=O)Nc1c2c(cc3c1CCC3)CCC2)c1ccccc1", "note": "(stereo unspecified)", "values": [{"measurement": "IC50", "setting": "[1]", "value": "> 1000", "unit": "nM"}, {"measurement": "inhibition", "setting": "[2]", "value": "< 50", "unit": "%"}]}
{"smiles": "Cc1ccc(S(=O)(=NC#N)NC(=O)Nc2c3c(cc4c2CCC4)CCC3)cc1F", "note": "(stereo unspecified)", "values": [{"measurement": "AUC at 24 h", "setting": "[3]", "value": 3200, "unit": "ng·h/mL"}, {"measurement": "half-life", "setting": "[4]", "value": 2.38, "unit": "h"}, {"measurement": "bioavailability", "setting": "[5]", "value": 59, "unit": "%"}, {"measurement": "inhibition in vivo at 10 mg/kg", "setting": "Mus musculus", "value": 50, "unit": "%"}]}
{"smiles": "Cc1ccc(S(=O)(=O)Nc2c(Nc3c4c(cc5c3CCC5)CCC4)c(=O)c2=O)cc1", "values": [{"measurement": "IC50", "setting": "[1]", "value": "> 1000", "unit": "nM"}]}
{"smiles": "Cc1ccc(S(=O)(=Nc2ccn[nH]2)NC(=O)Nc2c3c(cc4c2CCC4)CCC3)cc1", "note": "(stereo unspecified)", "values": [{"measurement": "IC50", "setting": "[1]", "value": "> 1000", "unit": "nM"}]}
{"smiles": "N#CN=S(=O)(NC(=O)Nc1c2c(cc3c1CCC3)CCC2)c1cccc(C#N)c1", "note": "(stereo unspecified)", "values": [{"measurement": "AUC at 24 h", "setting": "[3]", "value": 1200, "unit": "ng·h/mL"}, {"measurement": "half-life", "setting": "[4]", "value": 1.13, "unit": "h"}, {"measurement": "bioavailability", "setting": "[5]", "value": 40, "unit": "%"}]}
{"smiles": "Cc1ccc(S(=O)(=O)NC(=O)C(=O)Nc2c3c(cc4c2CCC4)CCC3)cc1", "values": [{"measurement": "IC50", "setting": "[1]", "value": "> 1000", "unit": "nM"}]}
{"smiles": "CON=S(=O)(NC(=O)Nc1c2c(cc3c1CCC3)CCC2)c1ccc(C)cc1", "note": "(stereo unspecified)", "values": [{"measurement": "IC50", "setting": "[1]", "value": "> 1000", "unit": "nM"}]}
{"smiles": "CCOC(=O)N=S(=O)(NC(=O)Nc1c2c(cc3c1CCC3)CCC2)c1ccc(C)cc1", "note": "(stereo unspecified)", "values": [{"measurement": "IC50", "setting": "[1]", "value": "> 1000", "unit": "nM"}]}
{"smiles": "Cc1ccc(S(=O)(=NCC(F)(F)F)NC(=O)Nc2c3c(cc4c2CCC4)CCC3)cc1", "note": "(stereo unspecified)", "values": [{"measurement": "IC50", "setting": "[1]", "value": "> 1000", "unit": "nM"}]}
{"smiles": "N#CN=S(=O)(NC(=O)Nc1c2c(cc3c1CCC3)CCC2)c1cccnc1", "note": "(stereo unspecified)", "values": [{"measurement": "AUC at 24 h", "setting": "[3]", "value": 1280, "unit": "ng·h/mL"}, {"measurement": "half-life", "setting": "[4]", "value": 1.66, "unit": "h"}, {"measurement": "bioavailability", "setting": "[5]", "value": 24, "unit": "%"}]}
{"smiles": "N#CN=S(=O)(NC(=O)Nc1c2c(cc3c1CCC3)CCC2)c1ccc(C#N)cc1", "note": "(stereo unspecified)", "values": [{"measurement": "AUC at 24 h", "setting": "[3]", "value": 800, "unit": "ng·h/mL"}, {"measurement": "half-life", "setting": "[4]", "value": 1.03, "unit": "h"}, {"measurement": "bioavailability", "setting": "[5]", "value": 27, "unit": "%"}]}
{"smiles": "CC(=O)N=S(=O)(NC(=O)Nc1c2c(cc3c1CCC3)CCC2)c1ccc(C)cc1", "note": "(stereo unspecified)", "values": [{"measurement": "IC50", "setting": "[1]", "value": "> 1000", "unit": "nM"}]}
{"smiles": "Cc1ccc(S(=O)(=Nc2ccc(F)cc2)NC(=O)Nc2c3c(cc4c2CCC4)CCC3)cc1", "note": "(stereo unspecified)", "values": [{"measurement": "IC50", "setting": "[1]", "value": "> 1000", "unit": "nM"}]}
{"smiles": "Cc1ccc(S(=O)(=O)N/C(=N\\C#N)Nc2c3c(cc4c2CCC4)CCC3)cc1", "values": [{"measurement": "IC50", "setting": "[1]", "value": "> 1000", "unit": "nM"}]}
{"smiles": "Cc1ccc(S(=O)(=NC(N)=O)NC(=O)Nc2c3c(cc4c2CCC4)CCC3)cc1", "note": "(stereo unspecified)", "values": [{"measurement": "IC50", "setting": "[1]", "value": "> 1000", "unit": "nM"}]}
